Data set [1] is described as follows: Drug metabolism in human liver S9 fraction assessed as SULT-mediated compound sulfation by measuring M1 formation at 1 uM pretreated for 5 mins followed by NADPH/UDPGA/ PAPS addition by Q-TOF LC-MS/MS analysis. It counts as ADME, subcellular. The note with it: s9, 1 µM. In a few lines:
(§1)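 Human liver S9 fraction (1 mg/mL) in 50 mM Tris buffer, pH 7.5, fortified with NADPH (1 mM), UDPGA and PAPS to support oxidative, glucuronidation and sulfation pathways. Parent loss and metabolites were analysed by Q-TOF LC-MS/MS.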

The nature of data set [2]: Drug metabolism in human liver S9 fraction assessed as UGT-mediated compound glucuronidation by measuring M2 formation at 1 uM pretreated for 5 mins followed by NADPH/UDPGA/ PAPS addition by Q-TOF LC-MS/MS analysis. Type of data set: ADME, subcellular. The following applies: s9, 1 µM. The procedure, abridged:
as §1

The nature of data set [3]: Half-life in human liver S9 fraction at 1 uM pretreated for 5 mins followed by NADPH/UDPGA/ PAPS addition by Q-TOF LC-MS/MS analysis. It counts as ADME, subcellular. The procedure, abridged:
as §1

Data set [4] in a line: Drug metabolism in human liver microsomes assessed as compound oxidation at 1 uM measured after 5 mins in absence of NADPH by Q-TOF LC-MS/MS analysis. It counts as ADME, microsome. For orientation: Liver microsomes are vesicles of endoplasmic reticulum, rich in cytochrome P450 enzymes.
For a further data set, the system named is B16. In words: Inhibition of alpha-MSH stimulated melanogenesis in mouse B16 cells. It counts as functional, cell-based.
Data set [5] can be described thus: Drug metabolism in human liver S9 fraction assessed as compound oxidation by measuring 4-[2-(4-Trifluoromethyl-benzylamino)-thiazol-4-yl]-benzene-1,2-diol formation at 1 uM pretreated for 5 mins followed by NADPH/UDPGA/ PAPS addition by Q-TOF LC-MS/MS analysis. It counts as ADME, subcellular. The following applies: s9, 1 µM. The procedure, abridged: as §1
Data set [6] can be described thus: Drug metabolism in human liver S9 fraction assessed as SULT-mediated compound sulfation by measuring M3 formation at 1 uM pretreated for 5 mins followed by NADPH/UDPGA/ PAPS addition by Q-TOF LC-MS/MS analysis. Type of data set: ADME, subcellular. The note with it: s9, 1 µM. The procedure, abridged:
as §1

A short description of data set [7]: Drug metabolism in human liver S9 fraction assessed as compound oxidation by measuring (4-Benzo[1,3]dioxol-5-yl-1-oxo-thiazol-2-yl)-(4-trifluoromethyl-benzyl)-amine formation at 1 uM pretreated for 5 mins followed by NADPH/UDPGA/ PAPS addition by Q-TOF LC-MS/MS analysis. The following applies: s9, 1 µM. Type of data set: ADME, subcellular. In a few lines:
as §1

A short description of data set [8]: Drug metabolism in human liver S9 fraction assessed as UGT-mediated compound glucuronidation by measuring M4 formation at 1 uM pretreated for 5 mins followed by NADPH/UDPGA/ PAPS addition by Q-TOF LC-MS/MS analysis. It counts as ADME, subcellular. The following applies: s9, 1 µM. The procedure, abridged: as §1
Data set [9] can be described thus: Drug metabolism in human liver S9 fraction treated with 4-(Benzo[d][1,3]dioxol-5-yl)-N-(4-(trifluoromethyl)benzyl)thiazol-2-amine assessed as metabolite formation at 1 uM pretreated for 5 mins followed by NADPH/UDPGA/ PAPS addition by Q-TOF LC-MS/MS analysis. Type of data set: ADME, subcellular. The following applies: s9, 1 µM. The procedure, abridged:
as §1

These results are taken from ChEMBL document CHEMBL4177588, “Synthesis, biological evaluation, and metabolic stability of chlorogenic acid derivatives possessing thiazole as potent inhibitors of α-MSH-stimulated melanogenesis” (Bioorg Med Chem Lett, 2017).

pIC50: −log10 of the molar value.

Turning to `O=C(/C=C/c1ccc(O)c(O)c1)NCc1ccc(C(F)(F)F)cc1`, the Drug metabolism result in data set [1], in [2] and in [4] was “Metabolite_Detected” throughout. For the same compound, in data set [3], the half-life at 1 µM came out at 5 min.
The compound `Oc1ccc(-c2csc(NCc3cccc(Cl)c3)n2)cc1O` gave a pIC50 with B16 of under 4.30.
Take `FC(F)(F)c1ccc(CNc2nc(-c3ccc4c(c3)OCO4)cs2)cc1`: the Drug metabolism result in data set [5], in data set [6], in data set [7] and in data set [8] was “Metabolite_Detected” throughout. In [3], the half-life at 1 µM came to 69.3 min. The same compound gave a pIC50 in the data set with B16 of 6.05.
Regarding `Oc1ccc(-c2csc(NCc3ccc(C(F)(F)F)cc3)n2)cc1O`, the pIC50 with B16 is 4.49. Moreover, the Drug metabolism result in data set [9] is “Metabolite_Detected”.
`c1ccc(CNc2nc(-c3ccc4c(c3)OCO4)cs2)cc1` gave a negative-log IC50 (pIC50) with B16 of 4.95.
Same read-out and setting: for `Oc1ccc(-c2csc(NCc3ccccc3Cl)n2)cc1O` the value was 5.70; for `Clc1cccc(CNc2nc(-c3ccc4c(c3)OCO4)cs2)c1`, 4.88; for `Oc1ccc(-c2csc(NCc3cccc(C(F)(F)F)c3)n2)cc1O`, 5.74.
The same measure, in the same setting: next, `FC(F)(F)c1cccc(CNc2nc(-c3ccc4c(c3)OCO4)cs2)c1`: 4.82.
Same read-out and setting: next, `Clc1ccc(CNc2nc(-c3ccc4c(c3)OCO4)cs2)cc1`: 4.42; `Oc1ccc(-c2csc(NCc3ccc(Cl)cc3)n2)cc1O`: 4.94.
Consider `[O-][s+]1cc(-c2ccc3c(c2)OCO3)nc1NCc1ccc(C(F)(F)F)cc1` (stereo not given), for which, in data set [9], the Drug metabolism result is “Metabolite_Detected”.
For `Clc1ccccc1CNc1nc(-c2ccc3c(c2)OCO3)cs1`, in the data set on B16, the pIC50 is 4.91.
Still for that read-out and setting: next, `Oc1ccc(-c2csc(NCc3ccccc3C(F)(F)F)n2)cc1O`: 5.59; `FC(F)(F)c1ccccc1CNc1nc(-c2ccc3c(c2)OCO3)cs1`: 5.02.
Consider `Oc1ccc(-c2csc(NCc3ccccc3)n2)cc1O`, for which the pIC50 with B16 was 5.68.

The term half-life denotes the time in which the quantity being followed falls by half. The pIC50 is −log10 of the IC50, conventionally taken in molar units. Low values mean a high IC50, high ones a low IC50.
